# Laboratory results taken from article PMC4668232 (Cancer research, 2015).
# Numbered stars: 1 amine (or outer) side, 2 acyl side, 3 side chain; on linkers, the order of the positions; unused ones are H or OH. Peptide text beside a SMILES is read from it. * marks the point of attachment. AMC = Cc1cc(=O)oc2cc(N*)ccc12; Suc = O=C(CCC(=O)[*:2])[*:1]; Cbz = O=C(OCc1ccccc1)*
# Experiments:
# [1] = system: PARP cleavage in BaF3/p210 cells; experiment: PARP cleavage, western blot; type: cell-based, mouse; conditions: 5 μM
# [2] = system: BaF3, BaF3/p210 and K562 cells; experiment: Proliferation/viability assay, 48 h; type: cell-based; conditions: read-out: EC50, viability
# [3] = system: Mcl-1 in BaF3/p210 cells; experiment: Mcl-1 levels, western blot; type: cell-based, mouse; conditions: 4 h
# [4] = molecular target: USP9x (Mus musculus, UniProt P70398); experiment: DUB activity profiling in cell lysates, USP9x labeling; type: biochemical; conditions: read-out: IC50, inhibition of USP9x labeling
# [5] = system: K63-linked Ub in BaF3/p210 cells; experiment: K63-linked HMW-Ub accumulation, whole cell lysate western blot; type: cell-based, mouse; conditions: 4 h
# [6] = system: Bcr-Abl in BaF3/p210 cells; experiment: Bcr-Abl levels and aggregation, western blot; type: cell-based, mouse
# [7] = molecular target: UCH37 in the 19S regulatory particle (Homo sapiens, UniProt Q9Y5K5); experiment: Activity profiling of UCH37 in 19S regulatory particle with Cy5-UbVME; type: biochemical; conditions: read-out: EC50, inhibition of UCH37
# [8] = system: Flag-Mcl-1 in COS1 cells; experiment: Flag-Mcl-1 ubiquitination, immunoprecipitation; type: cell-based, African green monkey; conditions: COS1 cells expressing Flag-Mcl-1, 2 h
# [9] = system: MCF7, NIH3T3 and COS1 cells; experiment: Proliferation/viability assay, 48 h; type: cell-based
# [10] = molecular target: catalytic domain of USP7 (Homo sapiens, UniProt Q93009); experiment: Recombinant DUB assay, USP7 catalytic domain; type: biochemical
# [11] = molecular target: USP7 (Mus musculus, UniProt Q6A4J8); experiment: DUB activity profiling in cell lysates, USP7; type: biochemical; conditions: immunoblotting
# [12] = molecular target: UCH37 (Mus musculus, UniProt Q9WUP7); experiment: DUB activity profiling in cell lysates, UCH37 labeling; type: biochemical; conditions: read-out: IC50, inhibition of UCH37 labeling
# [13] = molecular target: T1, recombinant USP9x (Homo sapiens, UniProt Q93008); experiment: Recombinant DUB assay; type: biochemical; conditions: for Ki: read-out: Ki, recombinant USP9x, Ub-AMC hydrolysis
# How it was run: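 Purified recombinant human USP9x was assayed by Ub-AMC hydrolysis. AMC release was monitored fluorimetrically at 37 °C in 50 mM HEPES pH 7.6, 100 mM NaCl, 0.75 mM BME and quantified against AMC standard curves. Slow-binding kinetics were analysed: kon was determined at varied Ub-AMC concentrations to assign inhibition mode, and Ki was derived.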
# [14] = molecular target: USP24 (Mus musculus, UniProt B1AY13); experiment: DUB activity profiling in cell lysates, USP24 labeling; type: biochemical; conditions: read-out: IC50, USP24 labeling
# [15] = molecular target: USP9x in BaF3/p210 cells (Mus musculus, UniProt P70398); experiment: USP9x inhibition in living cells; type: cell-based; conditions: read-out: IC50, USP9x inhibition in cells; BaF3/p210 cells treated 4 h
# [16] = system: DUBs; type: biochemical, mouse; conditions: for Reversibility of inhibition of DUB labeling: lysate incubated with 250 μM ITC, then diluted 20-fold into HA-UbVS; for Labeling of several DUBs (bands between 120 and 300 kDa): cell lysates, HA-UbVS
# [17] = system: 26S proteasome activity in COS1 cells expressing Ub^G76V-GFP; experiment: Ubiquitin G76V-GFP assay; type: cell-based, African green monkey; conditions: 8 h; for Effect on GFP levels: BITC, PEITC 12 μM, WP1130 5 μM
# [18] = system: Bcr-Abl in BaF3/p210 and K562 cells; experiment: Bcr-Abl ubiquitination; type: cell-based; conditions: 5 μM, 2 h
# How it was run: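 BaF3/p210 cells (1 h) or K562 cells (2 h) were exposed to 5 μM test compound or 0.1% DMSO at 37 °C. Lysates were set to 1 mg/mL and pre-cleared with protein G (1 h, 4 °C). Bcr-Abl was immunoprecipitated with anti-cAbl overnight at 4 °C onto protein G beads. Alternatively, K63-linked polyubiquitinated proteins were enriched on RAP80-UIM agarose. Immunoblotting followed.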
# [19] = system: K48-linked Ub in BaF3/p210 cells; experiment: K48-linked HMW-Ub accumulation, whole cell lysate western blot; type: cell-based, mouse; conditions: 4 h; for Increase in K48-linked Ub: 15 μM; for Accumulation of K48-linked HMW-Ub: bortezomib 20 nM
# [20] = system: cancer cell lines; conditions: read-out: EC50, inhibition of cell growth; exposure for only 3 h; cited from earlier work
# [21] = molecular target: recombinant UCHL3 (Homo sapiens, UniProt P15374); experiment: Recombinant DUB assay, UCHL3; type: biochemical
# [22] = molecular target: human 20S proteasome (Homo sapiens, UniProt P28074); experiment: 20S proteasome assay; type: biochemical; conditions: substrate; Hill coefficient = 2; pH 7.6, 25 °C
# [23] = system: proteasome activity of rabbit reticulocyte lysate; experiment: Proteasome activity of rabbit reticulocyte lysate; type: biochemical; conditions: substrate; Hill coefficient = 1.3
# [24] = molecular target: T1, recombinant USP9x; experiment: Labeling of recombinant USP9x with Cy5-UbVME; type: biochemical; conditions: read-out: IC50, inhibition of labeling of recombinant USP9x with Cy5-UbVME; purified recombinant enzyme
# T1 sequence (Q93008 whole entry): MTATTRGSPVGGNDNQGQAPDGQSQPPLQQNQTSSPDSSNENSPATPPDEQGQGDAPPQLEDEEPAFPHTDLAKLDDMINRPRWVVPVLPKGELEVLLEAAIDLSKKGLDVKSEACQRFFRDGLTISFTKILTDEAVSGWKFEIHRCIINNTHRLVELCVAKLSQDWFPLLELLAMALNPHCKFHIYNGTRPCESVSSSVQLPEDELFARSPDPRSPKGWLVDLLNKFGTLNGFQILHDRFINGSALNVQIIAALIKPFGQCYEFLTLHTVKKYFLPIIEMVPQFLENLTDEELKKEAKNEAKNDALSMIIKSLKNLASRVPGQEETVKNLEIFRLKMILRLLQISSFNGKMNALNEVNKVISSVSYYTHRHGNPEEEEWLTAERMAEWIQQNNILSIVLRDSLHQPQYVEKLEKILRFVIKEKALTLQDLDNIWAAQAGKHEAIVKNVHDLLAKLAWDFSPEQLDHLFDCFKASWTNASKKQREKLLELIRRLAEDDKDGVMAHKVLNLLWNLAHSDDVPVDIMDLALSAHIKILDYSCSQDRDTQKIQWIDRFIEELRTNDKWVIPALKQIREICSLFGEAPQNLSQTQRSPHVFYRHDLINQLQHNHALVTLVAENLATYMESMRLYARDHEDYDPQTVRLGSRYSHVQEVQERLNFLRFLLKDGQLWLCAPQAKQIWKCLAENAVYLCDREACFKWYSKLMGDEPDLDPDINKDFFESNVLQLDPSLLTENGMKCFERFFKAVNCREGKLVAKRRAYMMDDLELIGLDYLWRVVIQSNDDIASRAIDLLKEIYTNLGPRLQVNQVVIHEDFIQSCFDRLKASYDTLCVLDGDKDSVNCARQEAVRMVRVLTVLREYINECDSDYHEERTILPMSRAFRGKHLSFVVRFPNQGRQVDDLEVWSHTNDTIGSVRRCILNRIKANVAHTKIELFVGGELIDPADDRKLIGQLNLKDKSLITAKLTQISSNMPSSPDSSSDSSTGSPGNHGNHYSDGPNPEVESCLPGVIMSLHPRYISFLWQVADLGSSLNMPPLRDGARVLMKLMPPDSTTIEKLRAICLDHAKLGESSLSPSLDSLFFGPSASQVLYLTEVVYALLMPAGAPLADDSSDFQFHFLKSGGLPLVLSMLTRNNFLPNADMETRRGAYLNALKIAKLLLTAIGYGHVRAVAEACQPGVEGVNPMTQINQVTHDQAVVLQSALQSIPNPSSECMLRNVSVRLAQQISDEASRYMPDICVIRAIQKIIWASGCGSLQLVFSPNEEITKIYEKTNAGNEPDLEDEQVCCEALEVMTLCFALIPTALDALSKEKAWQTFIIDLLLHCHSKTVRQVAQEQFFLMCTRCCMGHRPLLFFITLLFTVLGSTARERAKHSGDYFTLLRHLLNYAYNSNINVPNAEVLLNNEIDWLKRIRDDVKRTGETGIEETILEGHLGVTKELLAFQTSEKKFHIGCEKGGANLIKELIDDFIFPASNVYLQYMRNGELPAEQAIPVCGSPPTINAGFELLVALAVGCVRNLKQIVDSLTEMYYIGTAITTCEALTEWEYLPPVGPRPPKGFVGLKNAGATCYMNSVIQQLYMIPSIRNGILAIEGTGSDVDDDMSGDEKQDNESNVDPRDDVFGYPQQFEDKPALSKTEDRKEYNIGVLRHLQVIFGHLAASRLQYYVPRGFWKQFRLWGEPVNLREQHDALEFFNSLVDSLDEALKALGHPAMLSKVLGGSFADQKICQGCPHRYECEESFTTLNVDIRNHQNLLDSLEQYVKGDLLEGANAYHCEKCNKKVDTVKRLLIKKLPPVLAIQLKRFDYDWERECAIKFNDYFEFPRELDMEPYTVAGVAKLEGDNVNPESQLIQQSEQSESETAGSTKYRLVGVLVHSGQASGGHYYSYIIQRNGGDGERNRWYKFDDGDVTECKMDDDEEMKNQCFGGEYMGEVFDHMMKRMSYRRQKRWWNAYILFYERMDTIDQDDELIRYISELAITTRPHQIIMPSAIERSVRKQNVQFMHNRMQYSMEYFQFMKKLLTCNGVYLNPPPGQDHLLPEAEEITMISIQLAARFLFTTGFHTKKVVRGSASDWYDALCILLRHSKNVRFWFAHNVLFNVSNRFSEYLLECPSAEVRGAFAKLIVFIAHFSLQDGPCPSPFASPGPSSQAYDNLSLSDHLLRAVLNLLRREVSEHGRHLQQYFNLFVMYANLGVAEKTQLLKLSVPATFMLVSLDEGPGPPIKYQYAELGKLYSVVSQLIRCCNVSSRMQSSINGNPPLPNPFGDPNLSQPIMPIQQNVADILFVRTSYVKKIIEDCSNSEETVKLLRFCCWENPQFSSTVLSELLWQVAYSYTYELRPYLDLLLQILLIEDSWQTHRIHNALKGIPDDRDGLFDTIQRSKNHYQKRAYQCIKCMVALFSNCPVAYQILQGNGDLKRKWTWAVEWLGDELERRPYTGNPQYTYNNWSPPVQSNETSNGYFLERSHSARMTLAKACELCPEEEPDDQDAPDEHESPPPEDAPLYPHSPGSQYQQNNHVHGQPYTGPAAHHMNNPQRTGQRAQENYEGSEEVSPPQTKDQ
# Sequence of USP9x in BaF3/p210 cells (P70398 whole entry): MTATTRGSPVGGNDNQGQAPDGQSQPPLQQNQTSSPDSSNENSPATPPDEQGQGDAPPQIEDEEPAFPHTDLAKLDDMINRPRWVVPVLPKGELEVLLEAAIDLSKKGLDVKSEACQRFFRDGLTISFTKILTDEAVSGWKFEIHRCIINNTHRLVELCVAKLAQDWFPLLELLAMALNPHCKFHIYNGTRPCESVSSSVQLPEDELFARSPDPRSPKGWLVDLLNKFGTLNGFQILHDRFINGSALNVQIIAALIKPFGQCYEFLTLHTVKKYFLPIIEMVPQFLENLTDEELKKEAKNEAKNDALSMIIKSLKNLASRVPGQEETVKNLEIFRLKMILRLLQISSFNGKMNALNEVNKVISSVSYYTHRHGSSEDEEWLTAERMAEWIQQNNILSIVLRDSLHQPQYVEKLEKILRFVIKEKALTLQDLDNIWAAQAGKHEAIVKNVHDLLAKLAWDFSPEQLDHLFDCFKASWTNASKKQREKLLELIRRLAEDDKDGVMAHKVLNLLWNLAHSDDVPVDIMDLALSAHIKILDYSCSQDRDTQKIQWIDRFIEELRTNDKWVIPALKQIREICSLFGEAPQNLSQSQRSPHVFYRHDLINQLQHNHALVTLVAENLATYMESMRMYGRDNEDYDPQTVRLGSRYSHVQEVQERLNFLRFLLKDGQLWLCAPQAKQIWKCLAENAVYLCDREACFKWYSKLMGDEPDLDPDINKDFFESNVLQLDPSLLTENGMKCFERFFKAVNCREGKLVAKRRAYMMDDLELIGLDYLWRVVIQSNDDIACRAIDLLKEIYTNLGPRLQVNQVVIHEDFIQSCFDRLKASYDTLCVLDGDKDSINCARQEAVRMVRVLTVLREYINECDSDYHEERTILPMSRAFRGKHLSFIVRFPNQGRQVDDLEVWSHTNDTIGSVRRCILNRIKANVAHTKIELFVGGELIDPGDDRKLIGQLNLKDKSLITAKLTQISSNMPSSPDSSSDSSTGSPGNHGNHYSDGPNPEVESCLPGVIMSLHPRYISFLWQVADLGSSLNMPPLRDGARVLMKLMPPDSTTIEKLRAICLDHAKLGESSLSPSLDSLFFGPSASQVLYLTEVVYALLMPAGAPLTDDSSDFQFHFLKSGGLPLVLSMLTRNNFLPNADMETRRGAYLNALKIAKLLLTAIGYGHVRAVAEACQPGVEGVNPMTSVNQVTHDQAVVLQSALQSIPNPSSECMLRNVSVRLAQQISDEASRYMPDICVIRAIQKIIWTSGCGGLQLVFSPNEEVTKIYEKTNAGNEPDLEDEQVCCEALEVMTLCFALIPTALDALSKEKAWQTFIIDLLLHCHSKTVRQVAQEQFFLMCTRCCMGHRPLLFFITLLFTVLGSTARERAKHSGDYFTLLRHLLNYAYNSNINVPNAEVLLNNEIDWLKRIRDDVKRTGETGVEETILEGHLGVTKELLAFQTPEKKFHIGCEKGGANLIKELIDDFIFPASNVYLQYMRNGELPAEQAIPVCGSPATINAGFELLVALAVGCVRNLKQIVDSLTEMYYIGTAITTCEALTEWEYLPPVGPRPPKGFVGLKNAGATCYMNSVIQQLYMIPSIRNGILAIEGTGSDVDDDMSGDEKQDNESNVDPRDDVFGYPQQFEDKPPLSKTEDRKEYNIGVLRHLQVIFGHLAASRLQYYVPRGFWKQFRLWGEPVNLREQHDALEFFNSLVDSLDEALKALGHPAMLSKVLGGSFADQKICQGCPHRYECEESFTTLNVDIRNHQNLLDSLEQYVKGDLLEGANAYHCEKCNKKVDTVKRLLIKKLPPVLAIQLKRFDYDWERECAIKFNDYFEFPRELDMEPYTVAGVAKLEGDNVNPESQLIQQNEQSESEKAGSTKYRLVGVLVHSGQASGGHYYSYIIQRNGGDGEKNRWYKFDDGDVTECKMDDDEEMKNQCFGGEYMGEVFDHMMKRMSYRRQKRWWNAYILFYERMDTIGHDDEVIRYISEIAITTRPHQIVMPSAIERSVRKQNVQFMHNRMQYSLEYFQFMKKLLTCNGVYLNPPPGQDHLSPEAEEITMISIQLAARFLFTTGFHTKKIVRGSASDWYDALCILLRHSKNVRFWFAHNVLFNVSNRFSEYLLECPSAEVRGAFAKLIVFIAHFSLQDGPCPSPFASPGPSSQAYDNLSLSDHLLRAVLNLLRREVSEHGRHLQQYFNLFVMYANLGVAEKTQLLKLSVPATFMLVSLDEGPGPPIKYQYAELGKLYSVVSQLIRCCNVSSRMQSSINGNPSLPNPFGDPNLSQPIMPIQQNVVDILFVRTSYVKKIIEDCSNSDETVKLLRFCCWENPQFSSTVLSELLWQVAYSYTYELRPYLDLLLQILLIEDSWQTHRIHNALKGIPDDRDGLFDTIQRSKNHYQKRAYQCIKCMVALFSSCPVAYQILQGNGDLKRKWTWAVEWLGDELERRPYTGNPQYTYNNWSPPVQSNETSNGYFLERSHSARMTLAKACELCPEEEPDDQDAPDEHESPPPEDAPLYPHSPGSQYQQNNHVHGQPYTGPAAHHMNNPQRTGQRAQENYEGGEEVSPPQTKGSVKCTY
# Sequence of USP9x (P70398 whole entry): as above
structure (smiles),measurement,setting,value
"S=C=NCc1ccccc1 [BITC, benzyl ITC]",Time at which PARP cleavage was observed,[1],6 h
same,EC50,[2],1 to 3 µM
same,Effect on Mcl-1 levels,[3],decrease
same,IC50,[4],27 ± 6 µM
same,Increase in K63-linked Ub,[5],9-18 fold
same,Effect on levels of total Bcr-Abl,[6],decreased
same,Bcr-Abl knockdown,"[6]; 5 μM, 2 h",essentially complete
same,EC50,[7],31 ± 6 µM
same,Levels of ubiquitinated Flag-Mcl-1,[8],increased
same,Fold less sensitive than Mcl-1-dependent cells,[9],8 to 40 fold
same,Inhibition of the catalytic domain of USP7,[10],No inhibition
same,Inhibition of USP7,[11],do not inhibit
same,IC50,[12],22 ± 4 µM
same,Mode of inhibition of recombinant USP9x,[13],slow binding competitive inhibitors
same,Ki,[13],25 ± 1 µM
same,IC50,[14],56 ± 5 µM
same,IC50,[15],4 ± 1 µM
same,Reversibility of inhibition of DUB labeling,[16],slowly reversible
same,Effect on GFP levels,[17],did not increase
same,Bcr-Abl ubiquitination,[18],increase
same,Increase in K48-linked Ub,[19],2 to 4 fold
same,EC50,[20],1.8 to 17 µM
same,Inhibition of recombinant UCHL3,[21],No inhibition
"C[S+]([O-])CCCCN=C=S (stereo not shown) [SFN, sulforaphane]",Accumulation of K48-linked HMW-Ub,[19],no effect
same,EC50,[20],~50 µM
"O=C1/C(=C/c2ccc([N+](=O)[O-])cc2)CS(=O)(=O)C/C1=C\c1ccc([N+](=O)[O-])cc1 [G5, reference compound]",Labeling of several DUBs (bands between 120 and 300 kDa),[16],reduced
"CC(C)C[C@H](NC(=O)[C@H](Cc1ccccc1)NC(=O)c1cnccn1)B(O)O [bortezomib, reference compound]",Effect on Mcl-1 levels,[3],increased
same,Effect on K63-linked Ub,[5]; bortezomib 20 nM,no effect
same,Levels of ubiquitinated Flag-Mcl-1,[8],increased
same,Increase in GFP fluorescence,[17]; bortezomib 4 μM,1.5 fold
same,Accumulation of K48-linked HMW-Ub,[19],increased
Cc1cc(=O)oc2cc(NC(=O)[C@H](Cc3ccc(O)cc3)NC(=O)[C@@H](NC(=O)[C@H](CC(C)C)NC(=O)[C@H](CC(C)C)NC(=O)CCC(=O)O)C(C)C)ccc12 [Suc-Leu-Leu-Val-Tyr-AMC] (Suc-LLVY-{AMC}),K0.5 for human 20S proteasome,[22],12 ± 2 µM
same,Apparent K0.5 of proteasome activity of rabbit reticulocyte lysate,[23],28 ± 3 µM
"CCC[C@H](NC(=O)/C(C#N)=C/c1cccc(Br)n1)c1ccccc1 [WP1130, reference compound]",Levels of ubiquitinated Flag-Mcl-1,[8],increased
same,Labeling of several DUBs (bands between 120 and 300 kDa),[16],reduced
same,Effect on GFP levels,[17],did not cause an increase
"CC(C)C[C@@H](C=O)NC(=O)[C@H](CC(C)C)NC(=O)[C@H](CC(C)C)NC(=O)OCc1ccccc1 [MG-132, reference compound] (Cbz-Leu-Leu-Leu-aldehyde)",Effect on Mcl-1 levels,[3],increased
"S=C=NCCc1ccccc1 [PEITC, phenethyl ITC]",Time at which PARP cleavage was observed,[1],4 h
same,EC50,[2],1 to 3 µM
same,Effect on Mcl-1 levels,[3],decrease
same,IC50,[4],15 ± 3 µM
same,Increase in K63-linked Ub,[5],9-18 fold
same,Effect on levels of total Bcr-Abl,[6],decreased
same,"Bcr-Abl level, % of its initial level","[6]; 5 μM, within 2 h",20%
same,EC50,[7],36 ± 5 µM
same,Levels of ubiquitinated Flag-Mcl-1,[8],increased
same,Fold less sensitive than Mcl-1-dependent cells,[9],8 to 40 fold
same,Inhibition of the catalytic domain of USP7,[10],No inhibition
same,Inhibition of USP7,[11],do not inhibit
same,IC50,[12],13 ± 1 µM
same,Mode of inhibition of recombinant USP9x,[13],slow binding competitive inhibitors
same,Ki,[13],23 ± 2 µM
same,IC50,[14],28 ± 5 µM
same,IC50,[15],7 ± 2 µM
same,Reversibility of inhibition of DUB labeling,[16],slowly reversible
same,Effect on GFP levels,[17],did not increase
same,Bcr-Abl ubiquitination,[18],increase
same,Increase in K48-linked Ub,[19],2 to 4 fold
same,EC50,[20],1.8 to 17 µM
same,IC50,[24],20 ± 2 µM
same,Inhibition of recombinant UCHL3,[21],No inhibition
